Compound activity as filed in PubChem.
KCNK3 block = human KCNK3 channel inhibition, primary screen. O14649. CHO-KCNK3 thallium flux, FluxOR fluorescence; stronger effect = lower value. B-score at 10 µM. hit rate 0.84% among 340,000. AID 602410;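 active = B-score under library mean minus 4 SD, starting fluorescence ratio at most library mean plus 5 SD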;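 note: more negative B-score means stronger inhibition of thallium flux through KCNK3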
hERG protect = compounds protecting human hERG from proarrhythmic drug block | CHO-hERG, FluxOR thallium flux, dofetilide IC70 present | activation (rescue from dofetilide block), less the hit threshold, % at 10 µM | hit rate 0.51% among 310,000;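 active = activation above the mean of controls blocked by dofetilide plus 5 SD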;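 note: thallium influx through hERG after potassium depolarization seen as dye fluorescence rise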
Kir21 inh = blocks the mouse Kir2.1 inward-rectifier potassium channel; HEK293-Kir2.1, FluxOR thallium flux fluorescence; stronger effect = lower value; P35561; hit rate 0.85% among 310,000; AID 1672; B-score at 10 µM;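 active = fluorescence ratio B-score at or below minus 3 SD of library scores, with starting-brightness B-score within 2 SD, cut at about -4.2 in these data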;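 note: channel flux triggered by added potassium and thallium sulfate stimulus; B-score of peak minus minimum fluorescence over baseline after thallium stimulus; more negative B-score means stronger Kir2.1 block with less thallium influx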
KCNQ1 block = blocks the human KCNQ1 potassium channel; P51787; CHO-K1 KCNQ1, FluxOR thallium flux fluorescence; stronger effect = higher value; B-score at 10 µM; hit rate 1.3% among 310,000;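 active = compounds whose thallium flux B-score, printed positive for inhibition, exceeds three library SD while starting fluorescence stays within three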;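 note: channel opened by potassium depolarization with thallium stimulus after 20 min compound exposure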
KCNQ1 pot = potentiators or activators of human KCNQ1 potassium channel. P51787. CHO-K1 KCNQ1, thallium flux FluxOR fluorescence; stronger effect = higher value. B-score at 10 µM. hit rate 0.35% among 310,000. AID 2648;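 active = fluorescence ratio B-score, a plate-corrected score, at least three library SD, with initial intensity B-score within 5 SD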
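Material: CHO-K1 cells stably expressing KCNQ1. Medium: assay buffer for compound exposure, DMSO matched across wells. Reagent: K+/Tl+ depolarizing stimulus. Compound dosing: single-concentration screen. Times: 37 °C overnight plating, 90-min dark dye load, 20-min compound pretreatment. Technique: FluxOR Tl+ flux fluorescence.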
KCNK9 inh = human KCNK9 channel inhibition; Q9NPC2; HEK293 KCNK9, FluxOR thallium flux fluorescence; stronger effect = lower value; B-score at 10 µM; hit rate 1.2% among 310,000; AID 488922;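 active = ratio B-score over 3 SD below the library mean, with starting fluorescence within 5 SD of its mean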;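 note: negative B-score means less thallium flux so channel inhibition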
The depositor's hits bear a star. Only some compounds are listed: those with a hit (about 3.8% of all), similar ones and a draw of the others.

How did O=C(N=C1SC2CS(=O)(=O)CC2N1c1ccccc1C(F)(F)F)C1CCCO1 (stereo not given) do in these assays?
KCNK3 block: inactive; hERG protect: -7.7; Kir21 inh: 0.86; KCNQ1 block: inactive; KCNQ1 pot: inactive; KCNK9 inh: inactive

How did Brc1ccc(OCc2ccccc2)c(CNCc2ccncc2)c1 do in these assays?
KCNK3 block: inactive; hERG protect: -30.6; Kir21 inh: -5.28*; KCNQ1 block: inactive; KCNQ1 pot: inactive; KCNK9 inh: inactive

Results for CC(NC(=O)COC(=O)c1ccc2c(=O)n3c(nc2c1)CCCCC3)c1ccccc1 (stereo not given) ?
KCNK3 block: inactive

Results for Fc1cccc(/C=N/Nc2ccc3ccccc3n2)c1 ?
KCNK3 block: inactive; hERG protect: 10.1*; Kir21 inh: -0.85; KCNQ1 block: inactive; KCNQ1 pot: 58*; KCNK9 inh: inactive

How did COc1ccc(CNCC(O)(c2ccc(F)cc2)c2ccc(F)cc2)cc1 do in these assays?
KCNK3 block: inactive; hERG protect: -11.9; Kir21 inh: -8.35*; KCNQ1 block: inactive; KCNQ1 pot: inactive; KCNK9 inh: inactive

How did CN(C)c1ccc(C(c2ccc(N(C)C)cc2)c2ccc([N+](=O)[O-])cc2)cc1 do in these assays?
KCNK3 block: inactive; hERG protect: -7.9; Kir21 inh: 0.07; KCNQ1 block: inactive; KCNQ1 pot: inactive; KCNK9 inh: -7.82*

What do the screens show for `CN(C)C(=O)c1cc(Cl)ccc1Sc1cc(Cl)ccc1Cl`?
KCNK3 block: inactive; hERG protect: -17.9; Kir21 inh: -5.43*; KCNQ1 block: inactive; KCNQ1 pot: inactive; KCNK9 inh: inactive

Results for CN1CCN(C(=O)CN(c2ccccc2)S(=O)(=O)N(C)C)CC1 ?
hERG protect: -0.5; Kir21 inh: 1.47; KCNQ1 block: inactive; KCNQ1 pot: inactive; KCNK9 inh: inactive

How did COc1ccc(CCNCC(O)COc2cccc(Br)c2)cc1 (stereo not given) do in these assays?
KCNK3 block: inactive; hERG protect: -9.9; Kir21 inh: -8.74*; KCNQ1 block: inactive; KCNQ1 pot: inactive; KCNK9 inh: inactive

How did N#CC1(Cc2ccccc2Cl)c2ccccc2C=CN1C(=O)c1ccccc1 (stereo not given) do in these assays?
KCNK3 block: inactive; hERG protect: -12.0; Kir21 inh: 0.29; KCNQ1 block: 8*; KCNQ1 pot: inactive; KCNK9 inh: inactive

What do the screens show for `CN(C)C(=O)c1cc(F)ccc1Sc1cc(Cl)ccc1Cl`?
KCNK3 block: inactive; hERG protect: -12.0; Kir21 inh: -5.8*; KCNQ1 block: inactive; KCNQ1 pot: inactive; KCNK9 inh: inactive

What do the screens show for `COc1ccc(Cn2nnnc2C(C(C)C)N(Cc2ccco2)Cc2cccs2)cc1` (stereo not given)?
KCNK3 block: inactive; hERG protect: -7.7; Kir21 inh: -1.08; KCNQ1 block: inactive; KCNQ1 pot: inactive; KCNK9 inh: -7.55*

How did O=C(CSC(=S)N1CCCC1)N(Cc1nnc(-c2ccccc2Cl)o1)C1CC1 do in these assays?
KCNK3 block: inactive

What do the screens show for `O=C(c1cccc2c1-c1ccccc1C2)N1CCCCC1`?
KCNK3 block: inactive; hERG protect: -4.9; Kir21 inh: 1.26; KCNQ1 block: inactive; KCNQ1 pot: inactive; KCNK9 inh: inactive

What do the screens show for `COc1ccccc1C1CCN(C(=O)c2ccccc2)CC1`?
KCNK3 block: inactive; hERG protect: -8.7; Kir21 inh: 0.01; KCNQ1 block: inactive; KCNQ1 pot: inactive; KCNK9 inh: inactive

Results for Oc1cncc(Cc2ccccc2)c1 ?
KCNK3 block: inactive; hERG protect: -6.6; Kir21 inh: 0.56; KCNQ1 block: inactive; KCNQ1 pot: inactive; KCNK9 inh: inactive
